Data on 16 molecules can be found in ChEMBL document CHEMBL4028882, “Thiazolino 2-Pyridone Amide Isosteres As Inhibitors of Chlamydia trachomatis Infectivity” (J Med Chem, 2017).

A word on the EC50: it is the concentration needed to bring the measured effect to its halfway point.

The nature of series [1]: Cytotoxicity against human HeLa229 cells assessed as cell viability at 10 uM after 44 to 48 hrs by resazurin-based fluorometry relative to control. The arrangement: species or system HeLa 229. The following applies: read-out: Activity. In outline: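 HeLa host cell viability was measured with compound at 10 μM in a resazurin assay, run to exclude host toxicity as the cause of anti-infective activity.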
(In general: The colour change of resazurin is a common sign of viable cells or microbes.)

In series [2] the test system is Chlamydia trachomatis. The series is described as follows: Antimicrobial activity against Chlamydia trachomatis serovar LGV-L2 454/Bu infected in human HeLa229 cells assessed as concentration required to reduce reinfection levels by >= 95% measured 44 to 48 hrs post infection by DAPI staining-based assay. In kind it is functional. In outline: (§1)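 HeLa cells were infected with C. trachomatis LGV-L2 and treated with compound. After 48 h the cells were lysed and the recovered bacteria used to infect fresh HeLa cells. Reinfection was quantified as new inclusion forming units versus cells infected with untreated bacteria. The concentration giving 95% reduction (Reinfect95) was determined from fixed concentrations of 2.5, 1.0, 0.5 and 0.25 μM.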

Series [3] relates to Chlamydia trachomatis. Nature of the series: Antimicrobial activity against Chlamydia trachomatis serovar LGV-L2 454/Bu infected in human HeLa229 cells assessed as reduction in reinfection levels measured 44 to 48 hrs post infection by DAPI staining-based assay. Type of series: functional, cell-based. To be noted: HeLa 229. In outline: as §1
A further series relates to Escherichia coli. The series is described as follows: Growth inhibition of Escherichia coli CCUG 17620 at 10 ug/ml after 24 hrs by disk diffusion method. In outline:
(§2)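 Disk diffusion assay of vaginal flora species (S. aureus, E. coli, L. jensenii, S. agalactiae) and the fungus C. albicans, with compound tested at 10 μg/mL.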
(In general: Agar diffusion results depend on both activity and mobility in agar.)

In the next series the test system is Lactobacillus jensenii. The series is described as follows: Growth inhibition of Lactobacillus jensenii CCUG 33572 at 10 ug/ml after 24 hrs by disk diffusion method. In outline: as §2
A further series concerns Staphylococcus aureus. Nature of the series: Growth inhibition of Staphylococcus aureus CCUG 1800 at 10 ug/ml after 24 hrs by disk diffusion method. In outline: as §2
Series [4] deals with Chlamydia trachomatis. Nature of the series: Antimicrobial activity against Chlamydia trachomatis serovar LGV-L2 454/Bu expressing mCherry infected in human HeLa cells assessed as reduction in accumulation of BODIPY 22 in bacterial inclusions at 0.5 uM incubated for 48 hrs by BODIPY 22-based confocal microscopy.
For the next series, the system named is Candida albicans. The series is described as follows: Growth inhibition of Candida albicans at 10 ug/ml after 24 hrs by disk diffusion method. In outline: as §2
A further series concerns Streptococcus agalactiae. The series is described as follows: Growth inhibition of Streptococcus agalactiae CCUG 4208 at 10 ug/ml after 24 hrs by disk diffusion method. In outline:
as §2

In series [5] the test system is Salmonella typhimurium. The series is described as follows: Mutagenicity in Salmonella typhimurium TA98/TA100 assessed as revertant colonies/plate in presence of rat liver S9 fraction at 10 ug/spot after 2 to 3 days by Ames test. In kind it is toxicity. The following applies: salmonella enterica subsp. enterica serovar typhimurium. In outline: (§3)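 Mutagenicity was screened by the spot-based Ames test procedure, with compound applied at 10 μg/spot.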
In general terms: The Ames test detects mutagens through reverse mutation in bacteria.

In series [6] the test system is Chlamydia trachomatis. The series is described as follows: Antimicrobial activity against Chlamydia trachomatis serovar D UW-3 infected in human HeLa229 cells assessed as reduction in reinfection levels measured 44 to 48 hrs post infection by DAPI staining-based assay. Type of series: functional, cell-based. To be noted: serovar D UW-3, HeLa 229.
Series [7] relates to Chlamydia trachomatis. Nature of the series: Antimicrobial activity against Chlamydia trachomatis serovar LGV-L2 454/Bu infected in human HeLa229 cells at 1 uM compound treated during 48 hrs of infection by DAPI staining-based assay. Type of series: functional, cell-based. In outline:
(§4)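 Time-of-addition format of the LGV-L2 HeLa infection/reinfection assay. Compound was present during the first 24 h, the second 24 h, or throughout the 48 h infection. Infectivity was then scored against untreated controls.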

Series [8] has as its system Salmonella typhimurium. Nature of the series: Mutagenicity in Salmonella typhimurium TA1535/TA1538 assessed as revertant colonies/plate in presence of rat liver S9 fraction at 10 ug/spot after 2 to 3 days by Ames test. In kind it is toxicity. To be noted: salmonella enterica subsp. enterica serovar typhimurium. In outline: as §3
Series [9] deals with Chlamydia trachomatis. Nature of the series: Antimicrobial activity against Chlamydia trachomatis serovar LGV-L2 454/Bu infected in human HeLa229 cells at 1 uM compound treated during first 24 hrs of infection by DAPI staining-based assay. Type of series: functional, cell-based. In outline: as §4
Series [10] relates to Salmonella typhimurium. The series is described as follows: Mutagenicity in Salmonella typhimurium TA98/TA100 assessed as revertant colonies/plate in absence of rat liver S9 fraction at 10 ug/spot after 2 to 3 days by Ames test. Type of series: toxicity. The following applies: salmonella enterica subsp. enterica serovar typhimurium. In outline: as §3
Series [11] concerns Salmonella typhimurium. The series is described as follows: Mutagenicity in Salmonella typhimurium TA1535/TA1538 assessed as revertant colonies/plate in absense of rat liver S9 fraction at 10 ug/spot after 2 to 3 days by Ames test. Type of series: toxicity. The following applies: salmonella enterica subsp. enterica serovar typhimurium. In outline:
as §3

The source made the active and inactive calls. The rule behind the calls is not given here.

`O=c1cc(Cc2cccc3ccccc23)c(C2CC2)c2n1C(c1nc(-c3ccccc3)co1)CS2` (configuration not stated): in series [1], the viability at 10 µM worked out at 83%. The Activity in the series with Chlamydia trachomatis [2] worked out at 2.5 µM.
Taken in the same sequence, the figures for `Nc1c(Cc2cccc3ccccc23)c(C2CC2)c2n(c1=O)C(c1nc(-c3ccccc3)n[nH]1)CS2` (configuration not stated) were 100% and 0.25 µM.
Taken in the same sequence, the figures for `Cc1cccc(-c2n[nH]c(C3CSc4c(C5CC5)c(Cc5cccc6ccccc56)cc(=O)n43)n2)c1` (configuration not stated) were 95% and 0.5 µM.
Taken in the same sequence, the figures for `O=c1cc(Cc2cccc3ccccc23)c(C2CC2)c2n1C(c1ncc(-c3ccccc3)s1)CS2` (configuration not stated) were 97% and >2.5 µM.
`O=c1cc(Cc2cccc3ccccc23)c(C2CC2)c2n1C(n1cc(-c3ccccc3)nn1)CS2` (configuration not stated): the EC50 in the series with Chlamydia trachomatis [3] was 18 nM; in the series with Chlamydia trachomatis [6], 37 nM. The viability at 10 µM in series [1] worked out at 96%. The “growth inhibition (GI)” value with Escherichia coli, in the series with Lactobacillus jensenii, in the series with Staphylococcus aureus, in the series with Candida albicans and in the series with Streptococcus agalactiae was “Non-Toxic” throughout. The Activity in the series with Chlamydia trachomatis [2] was 0.25 µM; in the series on Salmonella typhimurium [5], “Non-Toxic”; in the series with Salmonella typhimurium [8], “Non-Toxic”; in the series on Salmonella typhimurium [10] it was “Non-Toxic”; in the series on Salmonella typhimurium [11] it was “Non-Toxic”. The result in the series on Chlamydia trachomatis [4] and in the series on Chlamydia trachomatis [7] was Active. Moreover, the result in the series with Chlamydia trachomatis [9] was inactive.
`Nc1c(Cc2cccc3ccccc23)c(C2CC2)c2n(c1=O)C(C(=O)Nc1ccccc1)CS2` (configuration not stated): the Activity result with Salmonella typhimurium [5], with Salmonella typhimurium [8], in the series on Salmonella typhimurium [10] and in the series with Salmonella typhimurium [11] was “Non-Toxic” in each case.
On to `O=C(NC1CSc2c(C3CC3)c(Cc3cccc4ccccc34)cc(=O)n21)c1ccccc1` (configuration not stated), for which the viability at 10 µM in [1] was 114%. Further, the Activity with Chlamydia trachomatis [2] turned out to be 2.5 µM.
Taken in the same sequence, the figures for `O=C(CNC(=O)C1CSc2c(C3CC3)c(Cc3cccc4ccccc34)cc(=O)n21)c1ccccc1` (configuration not stated) were 107% and 2.5 µM.
As to `O=c1cc(Cc2cccc3ccccc23)c(C2CC2)c2n1C(c1nnc(-c3ccccc3)o1)CS2` (configuration not stated), the viability at 10 µM in [1] was found to be 103%. Besides, the Activity in the series on Chlamydia trachomatis [2] was 1 µM.
Taken in the same sequence, the figures for `CC(C)(C)OC(=O)NC1CSc2c(C3CC3)c(Cc3cccc4ccccc34)cc(=O)n21` (configuration not stated) were 105% and >2.5 µM.
With `O=c1cc(Cc2cccc3ccccc23)c(C2CC2)c2n1C(c1nc(-c3ccccc3)no1)CS2` (configuration not stated), the viability at 10 µM in [1] worked out at 99%. The Activity in the series on Chlamydia trachomatis [2] was >2.5 µM.
Taken in the same sequence, the figures for `O=c1cc(Cc2cccc3ccccc23)c(C2CC2)c2n1C(NS(=O)(=O)c1ccccc1)CS2` (configuration not stated) were 114% and >2.5 µM.
Taken in the same sequence, the figures for `O=c1cc(Cc2cccc3ccccc23)c(C2CC2)c2n1C(c1nc(-c3ccccc3)n[nH]1)CS2` (configuration not stated) were 98% and 0.5 µM.
With `Nc1c(Cc2cccc3ccccc23)c(C2CC2)c2n(c1=O)C(n1cc(-c3ccccc3)nn1)CS2` (configuration not stated), the EC50 with Chlamydia trachomatis [3] came out at 13 nM; in the series on Chlamydia trachomatis [6], 35 nM. In addition, in series [1], the viability at 10 µM worked out at 105%. Besides, the “growth inhibition (GI)” value with Escherichia coli, in the series on Lactobacillus jensenii, in the series with Staphylococcus aureus, in the series with Candida albicans and in the series on Streptococcus agalactiae was “Non-Toxic” each time. Moreover, the Activity in the series on Chlamydia trachomatis [2] is 0.25 µM; with Salmonella typhimurium [5] it was “Non-Toxic”; in the series on Salmonella typhimurium [8] it was “Non-Toxic”; with Salmonella typhimurium [10] it was “Non-Toxic”; with Salmonella typhimurium [11], “Non-Toxic”. For the same molecule, the result with Chlamydia trachomatis [4] and in the series on Chlamydia trachomatis [7] was Active. In addition, the result in the series on Chlamydia trachomatis [9] was inactive.
For the molecule `O=C(NS(=O)(=O)c1ccccc1)C1CSc2c(C3CC3)c(Cc3cccc4ccccc34)cc(=O)n21` (configuration not stated), the viability at 10 µM in series [1] was 105%. Moreover, the Activity with Chlamydia trachomatis [2] is >2.5 µM.
Taken in the same sequence, the figures for `O=c1cc(Cc2cccc3ccccc23)c(C2CC2)c2n1C(c1nc(-c3ccccc3)c[nH]1)CS2` (configuration not stated) were 106% and 2.5 µM.
